Assay results collected from several papers.
Lines come from different studies, so protocols differ.
Target: Proto-oncogene tyrosine-protein kinase ROS (ROS1, Homo sapiens, UniProt P08922)

test	setting	endpoint	result	Structure (SMILES)
enzyme activity, inhibitor	10 µM	remaining activity	106%	CCN(CC)c1ccc(C2=NNC(=O)CC2C)cc1[N+](=O)[O-] (stereo not drawn)
enzyme activity, inhibitor, radiometric	1 µM	remaining activity	109%	CC(C)(C)c1nc2c(s1)c1nc(N)ncc1c1ccc(NS(=O)(=O)c3c(F)cccc3F)c(F)c12
enzyme activity, inhibitor	0.3 µM	inhibition	4%	CCN(CC)CCNC(=O)c1c(C)[nH]c(/C=C2\C(=O)Nc3ccc(F)cc32)c1C
enzyme activity, inhibitor	0.1 µM	inhibition	26%	COc1cc2nccc(Oc3ccc(NC(=O)c4c5n(n(-c6ccc(F)cc6)c4=O)CCCC5)cc3)c2cc1OC
cell-free assay, competition with immobilised ligand	1 µM	remaining binding	93%	CCC(=O)N[C@H]1CC[C@@H](C(=O)N(C)c2ccc(-c3nc4ccccc4o3)cc2)C1
enzyme activity, inhibitor, radiometric	1 µM	inhibition	89%	CNC(=O)c1cc2c(Oc3ccc(NC(=O)C4(C(=O)Nc5ccc(F)cc5)CC4)cc3)ccnc2cc1OC
enzyme activity	23.5 nM	remaining activity	78%	Cc1ccc(C(=O)Nc2ccc(CN3CCN(C)CC3)c(C(F)(F)F)c2)cc1C#Cc1cnc2cccnn12
cell-free assay	0.5 µM	remaining signal	90.1%	COc1cc2c(N3CCN(C(=O)Nc4ccc(OC(C)C)cc4)CC3)ncnc2cc1OCCCN1CCCCC1
cell-free assay, competition with immobilised ligand	0.1 µM	remaining binding	100%	COCCOc1nc(-c2ccc(Cl)nc2)nc2c1CN(C(=O)c1ncn3ccccc13)CC2
enzyme activity, inhibitor	1 µM	inhibition	8%	CN1CC(Oc2cnc(C#N)cc2-c2ccn3nc(NC(=O)C4CC4)cc3c2)C1
enzyme activity, inhibitor	0.4 µM	inhibition	0%	CNCc1ccc(-c2cc(-c3nc(-c4ccc(S(=O)(=O)C(C)C)cc4)cnc3N)on2)cc1
cell-free assay, competition with immobilised ligand	1 µM	remaining binding	99%	Cc1c(NC(=O)c2cc(C(N)=O)nc3cc(F)ccc23)c(C(F)(F)F)nn1Cc1ccc(C#N)cc1
enzyme activity, inhibitor	1 µM	inhibition	4%	COc1cc2ncnc(Nc3ccc(Oc4ccccc4)cc3C)c2cc1OC
enzyme activity, inhibitor	5 µM	remaining activity	85.5%	O=C(Nc1cnn(-c2csc(C(=O)NC3COC3)c2)c1)Nc1c(F)cccc1Cl
cell-free assay, competition with immobilised ligand	1 µM	remaining binding	100%	CCOCCn1cc(C(=O)Nc2ccc(-n3nc(-c4cccnc4)cc3C(F)(F)F)cn2)ccc1=O
enzyme activity, inhibitor	10 µM	inhibition	13%	Cc1ccc(Nc2nccc(N(C)c3ccc4c(C)n(C)nc4c3)n2)cc1S(N)(=O)=O
cell-free assay	0.5 µM	remaining signal	99.9%	COc1ccc(COc2ccc(Cc3cnc(N)nc3N)cc2OC)cc1
cell-free assay, competition with immobilised ligand	1 µM	remaining binding	90%	CCCOc1ccc([C@@H]2[C@@H](C(=O)O)[C@H](c3ccc4c(c3)OCO4)CN2CC(=O)Nc2c(CC)cccc2CC)cc1
